Laboratory results published in ChEMBL document CHEMBL4715736, “Identification of anticancer agents based on the thieno[2,3-b]pyridine and 1H-pyrazole molecular scaffolds” (2016).

Tested on: HOP-92
Experiment: Growth inhibition of human HOP-92 cells incubated for 48 hrs by sulforhodamine B assay
Assay type: functional
Details: not given
Summary of the method: (§1)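 NCI60 panel at the NCI Developmental Therapeutics Program. Only compounds active in the 10 µM screen went to dose-response testing. GI50, the concentration giving 50% of maximal inhibition of proliferation, and TGI, the concentration giving total growth inhibition, were derived from the dose-response curves.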

Question: What does the source list for `Cc1cc(C)c(NC(=O)c2sc3nc4c(cc3c2N)CN(Cc2ccccc2)CC4)c(C)c1`?
Answer: LC50 (concentration killing 50% of the starting cells): > 100 µM; TGI: 42.6 µM

Tested on: SF-539
Experiment: Growth inhibition of human SF-539 cells assessed as cell growth at 0.1 uM incubated for 48 hrs by sulforhodamine B assay relative to control
Assay type: functional
Details: read-out: Activity

Question: For `Cc1cc(C)c(NC(=O)c2sc3nc4c(cc3c2N)CN(Cc2ccccc2)CC4)c(C)c1`, which growth at 0.1 µM is on record?
Answer: 96%

Tested on: HCC 2998
Experiment: Growth inhibition of human HCC 2998 cells incubated for 48 hrs by sulforhodamine B assay
Assay type: functional
Details: not given

Question: Which results are given for `Cc1cc(C)c(NC(=O)c2sc3nc4c(cc3c2N)CN(Cc2ccccc2)CC4)c(C)c1`?
Answer: GI50: 5.33 µM; TGI: 38.4 µM

Same assay, conditions: read-out: LC50 (the source's name)

Question: With `Cc1cc(C)c(NC(=O)c2sc3nc4c(cc3c2N)CN(Cc2ccccc2)CC4)c(C)c1` as the compound, how does the CC50 read?
Answer: > 100 µM

Tested on: NCI-H460
Experiment: Growth inhibition of human NCI-H460 cells assessed as cell growth at 0.01 uM incubated for 48 hrs by sulforhodamine B assay relative to control
Assay type: functional
Details: read-out: Activity

Question: Which growth at 0.01 µM does the source give for `Cc1cc(C)c(NC(=O)c2sc3nc4c(cc3c2N)CN(Cc2ccccc2)CC4)c(C)c1` here?
Answer: 99%

Tested on: NCI-H322M
Experiment: Growth inhibition of human NCI-H322M cells assessed as cell growth at 0.01 uM incubated for 48 hrs by sulforhodamine B assay relative to control
Assay type: functional
Details: read-out: Activity

Question: `Cc1cc(C)c(NC(=O)c2sc3nc4c(cc3c2N)CN(Cc2ccccc2)CC4)c(C)c1` was tested. Which growth at 0.01 µM did it give?
Answer: 96%

Tested on: TK-10
Experiment: Growth inhibition of human TK-10 cells assessed as cell growth at 100 uM incubated for 48 hrs by sulforhodamine B assay relative to control
Assay type: functional
Details: read-out: Activity

Question: How did the growth at 100 µM turn out when `Cc1cc(C)c(NC(=O)c2sc3nc4c(cc3c2N)CN(Cc2ccccc2)CC4)c(C)c1` was run?
Answer: 5%

Tested on: DU-145
Experiment: Growth inhibition of human DU-145 cells assessed as cell growth at 0.1 uM incubated for 48 hrs by sulforhodamine B assay relative to control
Assay type: functional
Details: read-out: Activity
Summary of the method: (§2)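 NCI Developmental Therapeutics Program NCI60 panel. Compounds that were active in the 10 µM one-dose screen went on to dose–response testing. Growth at each concentration is expressed relative to untreated control (100%). GI50 (concentration giving 50% of maximal inhibition of proliferation) and TGI (concentration giving total growth inhibition) were derived from the curves.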

Question: How did the growth at 0.1 µM turn out when `Cc1cc(C)c(NC(=O)c2sc3nc4c(cc3c2N)CN(Cc2ccccc2)CC4)c(C)c1` was run?
Answer: 101%

Tested on: SNB-19
Experiment: Growth inhibition of human SNB-19 cells assessed as cell growth at 0.01 uM incubated for 48 hrs by sulforhodamine B assay relative to control
Assay type: functional
Details: read-out: Activity

Question: How did the growth at 0.01 µM turn out when `Cc1cc(C)c(NC(=O)c2sc3nc4c(cc3c2N)CN(Cc2ccccc2)CC4)c(C)c1` was run?
Answer: 98%

Tested on: K562
Experiment: Growth inhibition of human K562 cells assessed as cell growth at 1 uM incubated for 48 hrs by sulforhodamine B assay relative to control
Assay type: functional
Details: read-out: Activity

Question: With `Cc1cc(C)c(NC(=O)c2sc3nc4c(cc3c2N)CN(Cc2ccccc2)CC4)c(C)c1` as the compound, how does the growth at 1 µM read?
Answer: 47%

Tested on: 786-0
Experiment: Growth inhibition of human 786-0 cells assessed as cell growth at 0.1 uM incubated for 48 hrs by sulforhodamine B assay relative to control
Assay type: functional
Details: read-out: Activity
Summary of the method: as §2

Question: Which growth at 0.1 µM does the source give for `Cc1cc(C)c(NC(=O)c2sc3nc4c(cc3c2N)CN(Cc2ccccc2)CC4)c(C)c1` here?
Answer: 92%

Tested on: SK-OV-3
Experiment: Growth inhibition of human SK-OV-3 cells assessed as cell growth at 0.01 uM incubated for 48 hrs by sulforhodamine B assay relative to control
Assay type: functional
Details: read-out: Activity

Question: How did the growth at 0.01 µM turn out when `Cc1cc(C)c(NC(=O)c2sc3nc4c(cc3c2N)CN(Cc2ccccc2)CC4)c(C)c1` was run?
Answer: 92%

Tested on: UO-31
Experiment: Growth inhibition of human UO-31 cells assessed as cell growth at 1 uM incubated for 48 hrs by sulforhodamine B assay relative to control
Assay type: functional
Details: read-out: Activity

Question: `Cc1cc(C)c(NC(=O)c2sc3nc4c(cc3c2N)CN(Cc2ccccc2)CC4)c(C)c1` was tested. Which growth at 1 µM did it give?
Answer: 77%

Tested on: Malme-3M
Experiment: Growth inhibition of human Malme-3M cells assessed as cell growth at 100 uM incubated for 48 hrs by sulforhodamine B assay relative to control
Assay type: functional
Details: read-out: Activity

Question: How did the growth at 100 µM turn out when `Cc1cc(C)c(NC(=O)c2sc3nc4c(cc3c2N)CN(Cc2ccccc2)CC4)c(C)c1` was run?
Answer: -17%

Tested on: OVCAR-3
Experiment: Growth inhibition of human OVCAR-3 cells assessed as cell growth at 1 uM incubated for 48 hrs by sulforhodamine B assay relative to control
Assay type: functional
Details: read-out: Activity

Question: For `Cc1cc(C)c(NC(=O)c2sc3nc4c(cc3c2N)CN(Cc2ccccc2)CC4)c(C)c1`, which growth at 1 µM is on record?
Answer: 76%

Tested on: NCI-H226
Experiment: Growth inhibition of human NCI-H226 cells assessed as cell growth at 1 uM incubated for 48 hrs by sulforhodamine B assay relative to control
Assay type: functional
Details: read-out: Activity

Question: `Cc1cc(C)c(NC(=O)c2sc3nc4c(cc3c2N)CN(Cc2ccccc2)CC4)c(C)c1` was tested. Which growth at 1 µM did it give?
Answer: 78%

Tested on: M14
Experiment: Growth inhibition of human M14 cells incubated for 48 hrs by sulforhodamine B assay
Assay type: functional
Details: not given
Summary of the method: as §1

Question: With `Cc1cc(C)c(NC(=O)c2sc3nc4c(cc3c2N)CN(Cc2ccccc2)CC4)c(C)c1` as the compound, how does the GI50 read?
Answer: 2.89 µM

Question: And the LC50 (concentration killing 50% of cells)?
Answer: > 100 µM

Question: And the TGI?
Answer: 31.5 µM

Tested on: NCI-H522
Experiment: Growth inhibition of human NCI-H522 cells assessed as cell growth at 0.1 uM incubated for 48 hrs by sulforhodamine B assay relative to control
Assay type: functional
Details: read-out: Activity

Question: How did the growth at 0.1 µM turn out when `Cc1cc(C)c(NC(=O)c2sc3nc4c(cc3c2N)CN(Cc2ccccc2)CC4)c(C)c1` was run?
Answer: 97%

Tested on: UACC-62
Experiment: Growth inhibition of human UACC-62 cells assessed as cell growth at 0.1 uM incubated for 48 hrs by sulforhodamine B assay relative to control
Assay type: functional
Details: read-out: Activity

Question: `Cc1cc(C)c(NC(=O)c2sc3nc4c(cc3c2N)CN(Cc2ccccc2)CC4)c(C)c1` was tested. Which growth at 0.1 µM did it give?
Answer: 97%

Tested on: SK-MEL-2
Experiment: Growth inhibition of human SK-MEL-2 cells assessed as cell growth at 0.01 uM incubated for 48 hrs by sulforhodamine B assay relative to control
Assay type: functional
Details: read-out: Activity

Question: How did the growth at 0.01 µM turn out when `Cc1cc(C)c(NC(=O)c2sc3nc4c(cc3c2N)CN(Cc2ccccc2)CC4)c(C)c1` was run?
Answer: 108%
